Test results from publication PMC6429430 (ACS Chemical Neuroscience, 2018).
Where two headings read alike, the source gives them in different places.

Legend:
[1] = cited from earlier work
[2] = test system: dendritic spines in CA1 region of the dorsal hippocampus; experiment: Hippocampal dendritic spine density analysis; format: in vivo, mouse; details: WT mice
[3] = test system: hippocampal LTP (Schaffer collateral-CA1); experiment: LTP in 5xFAD mice; format: in vivo, mouse; details: aged 5xFAD mice, 1 mg/kg po for 14 days
Summary of the method: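 Aged 5xFAD mice on a C57BL/6J background (9–12 months) and age-matched WT mice were dosed by oral gavage once daily for 14 days (n = 8 per group). Hippocampal slices (350 μm) were held at room temperature for at least 1 h in oxygenated aCSF (pH 7.4), then perfused at 30 °C for 0.5 h in a multielectrode chamber. Schaffer collateral–CA1 LTP was recorded as normalised fEPSP slope over the last 10 min.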

HDAC11 = molecular target: T1, HDAC11 (Homo sapiens, UniProt Q96DB2); experiment: Recombinant HDAC isoform biochemical assay
T1 sequence (Q96DB2 1-347): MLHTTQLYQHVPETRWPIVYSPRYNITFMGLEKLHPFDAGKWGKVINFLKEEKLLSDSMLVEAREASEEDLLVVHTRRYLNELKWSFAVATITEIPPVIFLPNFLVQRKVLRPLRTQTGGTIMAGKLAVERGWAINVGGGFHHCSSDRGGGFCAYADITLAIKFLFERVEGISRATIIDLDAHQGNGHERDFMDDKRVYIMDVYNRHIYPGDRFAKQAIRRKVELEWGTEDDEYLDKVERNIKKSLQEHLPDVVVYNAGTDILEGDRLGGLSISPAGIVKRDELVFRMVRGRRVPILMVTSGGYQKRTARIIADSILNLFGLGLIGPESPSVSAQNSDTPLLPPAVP

[4] = test system: human myeloid progenitors; experiment: Colony forming cell; format: cell-based; details: human bone marrow cells, 14 days in culture
Summary of the method: (§1)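 Normal human bone marrow light-density cells, thawed rapidly and washed in IMDM + 10% FBS, were plated at 2.0 × 10^4 cells per culture. Medium was semisolid methylcellulose with rhIL-3 10 ng/mL, rhGM-CSF 10 ng/mL, rhSCF 50 ng/mL and Epo 3 U/mL. Compound was added at final 10, 2 and 0.4 μM, with 0.1% DMSO solvent control and 5-FU (1.0, 0.1, 0.01 μg/mL) as positive control. After 14 days, erythroid (CFU-E, BFU-E) and myeloid (CFU-GM) colonies were scored microscopically. Three replicate cultures were compared with solvent control by two-tailed t test.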

[5] = test system: human erythroid progenitors; experiment: Colony forming cell; format: cell-based; details: human bone marrow cells, 14 days in culture
Summary of the method: as §1

[6] = rats, 1.5, 5, 15 mg/kg daily orally, 2 weeks; cited from earlier work
[7] = Reported 2 week toxicity of CI-994 in dogs; format: in vivo, dog

SMILES: CC(=O)Nc1ccc(C(=O)Nc2ccccc2N)cc1 [CI-994]
- reported NOAEL in dogs ([1]; 2 weeks of daily dosing): 0.5 mg/kg
- dose-limiting toxicity ([1]; dogs, 0.5, 2, 5 mg/kg daily, 2 weeks): primarily bone marrow suppression
- day 12 AUC ([1]; male dogs, 2 mg/kg daily): 9.91 ng·h/mL
- increase in total spine density ([2]; 1 mg/kg daily oral for 14 days, vs vehicle): 29%
- dendritic spine density compared to vehicle-treated controls ([2]; oral daily 14 days, Rodin-A 1, 3, 6 mg/kg, CI-994 1 and 3 mg/kg): significant increases in spine density
- effect on impaired LTP [3]: improves impaired LTP
- IC50 (HDAC11): > 30 µM
- myeloid progenitors: % control at 10 μM [4]: 0 % control
- erythroid progenitors: % control at 10 μM [5]: 0 % control
- dose-limiting toxicity [6]: primarily bone marrow suppression
- safety margin ([7]; HED at reported dog NOAEL vs efficacious HED): 3.4 fold
- NOAEL at 2 weeks ([7]; dog, in vivo, 0.5 mg/kg): 16.2 mg/kg
